# Reference: ChEMBL document CHEMBL4622928, “Discovery of 5-(4-methylpiperazin-1-yl)-2-nitroaniline derivatives as a new class of SIRT6 inhibitors” (Bioorg Med Chem Lett, 2020)
# Activity calls are given as the source filed them. The rule behind the calls is not given here.
# Legend:
# [1] = molecular target: T1, NAD-dependent protein deacetylase sirtuin-1 (Homo sapiens, UniProt Q96EB6); assay: Inhibition of SIRT1 (unknown origin)
# T1 sequence (Q96EB6 whole entry): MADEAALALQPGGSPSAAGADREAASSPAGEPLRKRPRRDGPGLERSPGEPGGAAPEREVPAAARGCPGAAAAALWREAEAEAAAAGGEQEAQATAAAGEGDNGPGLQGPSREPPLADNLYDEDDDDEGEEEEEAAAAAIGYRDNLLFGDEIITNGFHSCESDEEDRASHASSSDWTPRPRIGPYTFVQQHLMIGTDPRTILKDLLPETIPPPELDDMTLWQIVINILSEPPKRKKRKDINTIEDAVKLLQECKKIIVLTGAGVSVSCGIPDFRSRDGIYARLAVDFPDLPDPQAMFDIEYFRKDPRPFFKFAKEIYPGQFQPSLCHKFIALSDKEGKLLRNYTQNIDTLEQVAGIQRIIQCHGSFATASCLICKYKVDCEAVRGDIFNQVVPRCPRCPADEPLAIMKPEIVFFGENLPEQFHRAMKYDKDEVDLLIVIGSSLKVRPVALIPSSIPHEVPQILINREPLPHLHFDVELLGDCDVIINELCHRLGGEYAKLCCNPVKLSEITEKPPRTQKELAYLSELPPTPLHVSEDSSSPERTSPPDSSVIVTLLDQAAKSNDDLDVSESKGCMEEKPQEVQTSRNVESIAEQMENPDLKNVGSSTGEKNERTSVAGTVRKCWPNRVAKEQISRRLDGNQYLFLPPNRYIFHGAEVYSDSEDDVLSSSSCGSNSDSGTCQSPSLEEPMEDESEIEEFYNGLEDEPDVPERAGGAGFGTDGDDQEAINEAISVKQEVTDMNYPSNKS
# Outline: (§1)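 Each deacetylase was run in a Fluor de Lys (FDL) fluorogenic deacetylation assay as a selectivity screen, with compound tested at concentrations up to 200 μM. IC50 was estimated from the dose-response.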
# [2] = molecular target: NAD-dependent protein deacylase sirtuin-6 (Homo sapiens, UniProt Q8N6T7); assay: Binding affinity to SIRT6 (unknown origin) by surface plasmon resonance assay
# Sequence of NAD-dependent protein deacylase sirtuin-6 (Q8N6T7 whole entry): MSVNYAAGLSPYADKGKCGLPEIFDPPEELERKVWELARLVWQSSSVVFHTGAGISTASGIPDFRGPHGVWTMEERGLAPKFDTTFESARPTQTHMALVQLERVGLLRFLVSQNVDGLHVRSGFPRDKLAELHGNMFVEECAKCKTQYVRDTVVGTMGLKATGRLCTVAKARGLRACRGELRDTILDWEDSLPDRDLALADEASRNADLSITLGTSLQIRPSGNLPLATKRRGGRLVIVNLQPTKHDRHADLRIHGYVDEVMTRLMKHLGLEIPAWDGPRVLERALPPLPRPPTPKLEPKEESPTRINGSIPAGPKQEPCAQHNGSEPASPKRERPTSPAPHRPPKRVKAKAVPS
# [3] = test system: Mus musculus; assay: Antidiabetic activity in mouse model of type-2 diabetes mellitus assessed as reduction in blood glucose at 7.5 to 30 mg/kg, ip; type: functional, organism-based
# Outline: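 High-fat-diet-fed mice served as the type 2 diabetes model. Compound was given by intraperitoneal injection, and blood glucose and body weight were followed over time.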
# [4] = molecular target: T2, NAD-dependent protein deacetylase sirtuin-3, mitochondrial (Homo sapiens, UniProt Q9NTG7); assay: Inhibition of SIRT3 (unknown origin); outline: as §1
# T2 sequence (Q9NTG7 whole entry): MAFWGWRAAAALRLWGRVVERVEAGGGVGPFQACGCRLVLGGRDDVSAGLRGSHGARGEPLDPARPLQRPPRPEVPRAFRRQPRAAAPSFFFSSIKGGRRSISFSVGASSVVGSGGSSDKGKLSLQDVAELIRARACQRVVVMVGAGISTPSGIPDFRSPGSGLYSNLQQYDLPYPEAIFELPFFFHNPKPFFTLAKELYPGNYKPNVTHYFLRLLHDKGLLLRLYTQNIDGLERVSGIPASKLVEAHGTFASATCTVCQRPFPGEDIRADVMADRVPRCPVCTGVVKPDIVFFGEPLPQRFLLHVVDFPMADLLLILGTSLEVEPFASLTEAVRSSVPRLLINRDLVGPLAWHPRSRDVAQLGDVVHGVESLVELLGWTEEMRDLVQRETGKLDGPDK
# [5] = molecular target: T3, Histone deacetylase 8 (Homo sapiens, UniProt Q9BY41); assay: Inhibition of HDAC8 (unknown origin); outline: as §1
# T3 sequence (Q9BY41 whole entry): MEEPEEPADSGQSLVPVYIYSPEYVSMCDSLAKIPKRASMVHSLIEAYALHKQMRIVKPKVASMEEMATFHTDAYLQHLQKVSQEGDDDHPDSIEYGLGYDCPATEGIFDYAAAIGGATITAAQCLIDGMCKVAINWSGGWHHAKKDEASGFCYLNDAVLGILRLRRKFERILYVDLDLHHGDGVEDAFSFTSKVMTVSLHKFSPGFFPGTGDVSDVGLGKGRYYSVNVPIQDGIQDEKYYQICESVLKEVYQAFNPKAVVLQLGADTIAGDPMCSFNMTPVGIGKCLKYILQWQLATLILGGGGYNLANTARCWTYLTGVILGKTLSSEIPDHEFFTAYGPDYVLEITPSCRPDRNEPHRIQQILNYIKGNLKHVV
# [6] = molecular target: Histone deacetylase 2 (Homo sapiens, UniProt Q92769); assay: Inhibition of HDAC2 (unknown origin); outline: as §1
# Sequence of Histone deacetylase 2 (Q92769 whole entry): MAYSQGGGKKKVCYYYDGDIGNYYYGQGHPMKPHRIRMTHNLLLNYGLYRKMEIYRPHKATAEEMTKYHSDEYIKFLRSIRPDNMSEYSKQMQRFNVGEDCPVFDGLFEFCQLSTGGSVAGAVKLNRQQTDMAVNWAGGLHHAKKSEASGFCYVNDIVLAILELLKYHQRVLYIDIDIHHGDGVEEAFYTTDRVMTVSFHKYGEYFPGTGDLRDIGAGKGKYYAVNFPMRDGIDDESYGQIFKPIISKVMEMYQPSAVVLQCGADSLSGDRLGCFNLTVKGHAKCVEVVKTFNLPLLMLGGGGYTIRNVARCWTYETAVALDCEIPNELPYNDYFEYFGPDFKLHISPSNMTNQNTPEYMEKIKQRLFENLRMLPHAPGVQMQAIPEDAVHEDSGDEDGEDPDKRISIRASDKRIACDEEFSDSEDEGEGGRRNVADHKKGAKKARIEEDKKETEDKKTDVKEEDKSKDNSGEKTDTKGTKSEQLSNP
# [7] = molecular target: T4, Histone deacetylase 7 (Homo sapiens, UniProt Q8WUI4); assay: Inhibition of HDAC7 (unknown origin); outline: as §1
# T4 sequence (Q8WUI4 whole entry): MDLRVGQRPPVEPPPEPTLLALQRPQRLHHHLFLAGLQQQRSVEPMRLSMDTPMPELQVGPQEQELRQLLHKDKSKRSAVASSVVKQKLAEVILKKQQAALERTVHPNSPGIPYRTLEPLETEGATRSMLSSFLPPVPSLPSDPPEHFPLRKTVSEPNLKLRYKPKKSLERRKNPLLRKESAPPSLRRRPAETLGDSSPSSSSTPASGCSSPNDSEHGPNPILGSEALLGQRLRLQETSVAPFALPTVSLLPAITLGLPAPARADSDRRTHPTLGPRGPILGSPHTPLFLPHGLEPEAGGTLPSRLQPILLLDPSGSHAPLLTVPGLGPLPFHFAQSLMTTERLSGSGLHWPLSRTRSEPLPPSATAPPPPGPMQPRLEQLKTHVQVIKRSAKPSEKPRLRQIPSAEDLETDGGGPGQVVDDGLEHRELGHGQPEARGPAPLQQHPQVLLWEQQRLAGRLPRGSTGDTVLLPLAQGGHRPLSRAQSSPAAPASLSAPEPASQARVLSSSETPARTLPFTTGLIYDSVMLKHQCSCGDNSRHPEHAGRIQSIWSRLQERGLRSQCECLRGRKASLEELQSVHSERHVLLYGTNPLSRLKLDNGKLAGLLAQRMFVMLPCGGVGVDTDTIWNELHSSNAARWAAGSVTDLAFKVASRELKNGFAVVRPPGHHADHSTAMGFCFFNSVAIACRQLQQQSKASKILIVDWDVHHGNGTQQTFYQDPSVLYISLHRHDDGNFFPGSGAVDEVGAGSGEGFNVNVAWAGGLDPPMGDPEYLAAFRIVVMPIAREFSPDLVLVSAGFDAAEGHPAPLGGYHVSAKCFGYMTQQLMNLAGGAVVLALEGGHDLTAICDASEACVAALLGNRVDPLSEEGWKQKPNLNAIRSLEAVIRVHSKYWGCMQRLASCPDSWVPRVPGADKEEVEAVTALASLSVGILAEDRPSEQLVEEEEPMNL
structure (smiles),measurement,setting,value
CN1CCN(c2ccc([N+](=O)[O-])c(N)c2)CC1,IC50,[1],> 200 µM
same,Kd,[2],9.76 µM
same,Activity,[3],Active
same,IC50,[4],> 200 µM
same,IC50,[5],> 200 µM
same,IC50,[6],> 200 µM
same,IC50,[7],> 200 µM
